Results of several laboratories.
PIK3CA M1043I: Phosphatidylinositol 4,5-bisphosphate 3-kinase catalytic subunit alpha isoform (PIK3CA, Homo sapiens, UniProt P42336, M1043I)

`C[C@H]1CC[C@H](n2c3cnccc3c3cnc(Nc4ccc5c(n4)CCN(C(=O)CO)C5)nc32)CC1` has a remaining signal of 100% (Phosphatidylinositol 4,5-bisphosphate 3-kinase catalytic subunit alpha isoform (PIK3CA, Homo sapiens, UniProt P42336, E545K); cell-free assay; 1 µM).
With `CO[C@@H]1[C@H](N(C)C(=O)c2ccccc2)C[C@H]2O[C@]1(C)n1c3ccccc3c3c4c(c5c6ccccc6n2c5c31)C(=O)NC4` the inhibition was 1% (PIK3CA M1043I; enzyme activity; inhibitor; 1 µM).
`COc1ccc2[nH]c3c4[nH]c5ccc(OC)cc5c4c4c(c3c2c1)C(=O)NC4=O` has a remaining binding of 91% (Phosphatidylinositol 4,5-bisphosphate 3-kinase catalytic subunit alpha isoform (PIK3CA, Homo sapiens, UniProt P42336); binding; 1 µM).
For `CCCCC(=O)Nc1ccc(-c2ccc3ncn(CCC)c(=O)c3c2)cn1`, the remaining binding was 91% (PIK3CA M1043I; binding; competition with immobilised ligand; 0.5 µM).
With `CC(C)S(=O)(=O)c1ccc2nccc(Nc3ccc4sc(C5CCCC5)nc4c3)c2c1` the activity vs control was 98.5% (Phosphatidylinositol 4,5-bisphosphate 3-kinase catalytic subunit alpha isoform, with p85 (PIK3CA, Homo sapiens, UniProt P42336); enzyme activity; inhibitor; 1 µM).
For `C=CC(=O)N1CCC[C@@H](n2nc(-c3ccc(Oc4ccccc4)cc3)c3c(N)ncnc32)C1`, the inhibition was 28% (Phosphatidylinositol 4,5-bisphosphate 3-kinase catalytic subunit alpha isoform (PIK3CA, Homo sapiens, UniProt P42336, C420R); enzyme activity; inhibitor; 1 µM).
The remaining binding of `C1=C/COCc2cc(ccc2OCCN2CCCC2)Nc2nccc(n2)-c2cccc(c2)COC/1` is reported as 60% (Phosphatidylinositol 4,5-bisphosphate 3-kinase catalytic subunit alpha isoform (PIK3CA, Homo sapiens, UniProt P42336, I800L); binding; 0.1 µM).
For `Cc1ccc(NC(=O)c2ccnc(C(F)(F)F)c2)cc1-c1cc(OCCO)nc(N2CCOCC2)c1`, the remaining binding was 74% (Phosphatidylinositol 4,5-bisphosphate 3-kinase catalytic subunit alpha isoform (PIK3CA, Homo sapiens, UniProt P42336, H1047Y); binding; 1 µM).
`CC#CC(=O)N1CCC[C@H]1c1nc(-c2ccc(C(=O)Nc3ccccn3)cc2)c2c(N)nccn12` gave an inhibition of 38% (Phosphatidylinositol 4,5-bisphosphate 3-kinase catalytic subunit alpha isoform (PIK3CA, Homo sapiens, UniProt P42336, Q546K); enzyme activity; inhibitor; 1 µM).
